Measured values published in ChEMBL document CHEMBL4346709, “Design and Optimization Leading to an Orally Active TTK Protein Kinase Inhibitor with Robust Single Agent Efficacy” (J Med Chem, 2019).

Tests used:
[1] = AUC in rat at 10 mg/kg, po; type: ADME, organism-based; conditions: in vivo
Outline: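 Rat oral PK at 10 mg/kg. Compound is given as a solution in CMCT (0.5% CMC/0.25% tween-80) or formulated in 5% TPGS, 10% captisol, 50 mM citrate buffer. Cmax and AUC are recorded.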

[2] = target: T1, Dual specificity protein kinase TTK (Homo sapiens, UniProt P33981); assay: Inhibition of TTK autophosphorylation in human CAL51 cells by radioimmuno-precipitation assay; type: cell-based
T1 sequence (P33981 whole entry): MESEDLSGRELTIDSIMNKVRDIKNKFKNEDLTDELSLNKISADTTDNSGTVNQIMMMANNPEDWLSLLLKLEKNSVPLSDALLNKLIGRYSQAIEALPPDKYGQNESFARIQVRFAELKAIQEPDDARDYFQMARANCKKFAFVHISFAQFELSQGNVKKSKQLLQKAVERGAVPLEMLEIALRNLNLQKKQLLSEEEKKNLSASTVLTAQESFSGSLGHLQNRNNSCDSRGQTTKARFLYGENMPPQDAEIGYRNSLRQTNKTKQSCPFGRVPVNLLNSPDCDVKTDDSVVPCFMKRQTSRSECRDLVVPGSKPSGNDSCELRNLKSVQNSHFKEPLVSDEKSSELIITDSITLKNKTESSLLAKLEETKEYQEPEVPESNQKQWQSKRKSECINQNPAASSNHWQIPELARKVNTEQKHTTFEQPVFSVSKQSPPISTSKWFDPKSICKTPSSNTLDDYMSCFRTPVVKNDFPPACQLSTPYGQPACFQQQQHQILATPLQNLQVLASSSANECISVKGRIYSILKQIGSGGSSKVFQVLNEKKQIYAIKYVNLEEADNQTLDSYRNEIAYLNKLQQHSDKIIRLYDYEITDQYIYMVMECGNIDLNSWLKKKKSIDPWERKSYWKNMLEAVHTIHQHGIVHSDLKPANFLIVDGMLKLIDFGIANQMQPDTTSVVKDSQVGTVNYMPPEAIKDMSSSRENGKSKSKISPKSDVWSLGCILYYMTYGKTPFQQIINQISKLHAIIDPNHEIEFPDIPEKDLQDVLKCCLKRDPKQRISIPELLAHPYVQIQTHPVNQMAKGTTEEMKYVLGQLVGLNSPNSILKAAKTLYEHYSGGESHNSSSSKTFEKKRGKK

LRRK2 G2019S mutant = LRRK2 G2019S mutant (Homo sapiens, UniProt Q5S007, G2019S); assay: Inhibition of recombinant human GST-tagged LRRK2 G2019S mutant catalytic domain (970 to 2527 residues) expressed in baculovirus expression system at 3 uM using LRRKtide as substrate measured after 1 hr by Alexa-fluor-647 ADP tracer-based ADAPTA assay relative to control; conditions: probe LRRKtide
LRRK2 G2019S mutant, sequence (Q5S007 whole entry G2019S, the tested form may be a part): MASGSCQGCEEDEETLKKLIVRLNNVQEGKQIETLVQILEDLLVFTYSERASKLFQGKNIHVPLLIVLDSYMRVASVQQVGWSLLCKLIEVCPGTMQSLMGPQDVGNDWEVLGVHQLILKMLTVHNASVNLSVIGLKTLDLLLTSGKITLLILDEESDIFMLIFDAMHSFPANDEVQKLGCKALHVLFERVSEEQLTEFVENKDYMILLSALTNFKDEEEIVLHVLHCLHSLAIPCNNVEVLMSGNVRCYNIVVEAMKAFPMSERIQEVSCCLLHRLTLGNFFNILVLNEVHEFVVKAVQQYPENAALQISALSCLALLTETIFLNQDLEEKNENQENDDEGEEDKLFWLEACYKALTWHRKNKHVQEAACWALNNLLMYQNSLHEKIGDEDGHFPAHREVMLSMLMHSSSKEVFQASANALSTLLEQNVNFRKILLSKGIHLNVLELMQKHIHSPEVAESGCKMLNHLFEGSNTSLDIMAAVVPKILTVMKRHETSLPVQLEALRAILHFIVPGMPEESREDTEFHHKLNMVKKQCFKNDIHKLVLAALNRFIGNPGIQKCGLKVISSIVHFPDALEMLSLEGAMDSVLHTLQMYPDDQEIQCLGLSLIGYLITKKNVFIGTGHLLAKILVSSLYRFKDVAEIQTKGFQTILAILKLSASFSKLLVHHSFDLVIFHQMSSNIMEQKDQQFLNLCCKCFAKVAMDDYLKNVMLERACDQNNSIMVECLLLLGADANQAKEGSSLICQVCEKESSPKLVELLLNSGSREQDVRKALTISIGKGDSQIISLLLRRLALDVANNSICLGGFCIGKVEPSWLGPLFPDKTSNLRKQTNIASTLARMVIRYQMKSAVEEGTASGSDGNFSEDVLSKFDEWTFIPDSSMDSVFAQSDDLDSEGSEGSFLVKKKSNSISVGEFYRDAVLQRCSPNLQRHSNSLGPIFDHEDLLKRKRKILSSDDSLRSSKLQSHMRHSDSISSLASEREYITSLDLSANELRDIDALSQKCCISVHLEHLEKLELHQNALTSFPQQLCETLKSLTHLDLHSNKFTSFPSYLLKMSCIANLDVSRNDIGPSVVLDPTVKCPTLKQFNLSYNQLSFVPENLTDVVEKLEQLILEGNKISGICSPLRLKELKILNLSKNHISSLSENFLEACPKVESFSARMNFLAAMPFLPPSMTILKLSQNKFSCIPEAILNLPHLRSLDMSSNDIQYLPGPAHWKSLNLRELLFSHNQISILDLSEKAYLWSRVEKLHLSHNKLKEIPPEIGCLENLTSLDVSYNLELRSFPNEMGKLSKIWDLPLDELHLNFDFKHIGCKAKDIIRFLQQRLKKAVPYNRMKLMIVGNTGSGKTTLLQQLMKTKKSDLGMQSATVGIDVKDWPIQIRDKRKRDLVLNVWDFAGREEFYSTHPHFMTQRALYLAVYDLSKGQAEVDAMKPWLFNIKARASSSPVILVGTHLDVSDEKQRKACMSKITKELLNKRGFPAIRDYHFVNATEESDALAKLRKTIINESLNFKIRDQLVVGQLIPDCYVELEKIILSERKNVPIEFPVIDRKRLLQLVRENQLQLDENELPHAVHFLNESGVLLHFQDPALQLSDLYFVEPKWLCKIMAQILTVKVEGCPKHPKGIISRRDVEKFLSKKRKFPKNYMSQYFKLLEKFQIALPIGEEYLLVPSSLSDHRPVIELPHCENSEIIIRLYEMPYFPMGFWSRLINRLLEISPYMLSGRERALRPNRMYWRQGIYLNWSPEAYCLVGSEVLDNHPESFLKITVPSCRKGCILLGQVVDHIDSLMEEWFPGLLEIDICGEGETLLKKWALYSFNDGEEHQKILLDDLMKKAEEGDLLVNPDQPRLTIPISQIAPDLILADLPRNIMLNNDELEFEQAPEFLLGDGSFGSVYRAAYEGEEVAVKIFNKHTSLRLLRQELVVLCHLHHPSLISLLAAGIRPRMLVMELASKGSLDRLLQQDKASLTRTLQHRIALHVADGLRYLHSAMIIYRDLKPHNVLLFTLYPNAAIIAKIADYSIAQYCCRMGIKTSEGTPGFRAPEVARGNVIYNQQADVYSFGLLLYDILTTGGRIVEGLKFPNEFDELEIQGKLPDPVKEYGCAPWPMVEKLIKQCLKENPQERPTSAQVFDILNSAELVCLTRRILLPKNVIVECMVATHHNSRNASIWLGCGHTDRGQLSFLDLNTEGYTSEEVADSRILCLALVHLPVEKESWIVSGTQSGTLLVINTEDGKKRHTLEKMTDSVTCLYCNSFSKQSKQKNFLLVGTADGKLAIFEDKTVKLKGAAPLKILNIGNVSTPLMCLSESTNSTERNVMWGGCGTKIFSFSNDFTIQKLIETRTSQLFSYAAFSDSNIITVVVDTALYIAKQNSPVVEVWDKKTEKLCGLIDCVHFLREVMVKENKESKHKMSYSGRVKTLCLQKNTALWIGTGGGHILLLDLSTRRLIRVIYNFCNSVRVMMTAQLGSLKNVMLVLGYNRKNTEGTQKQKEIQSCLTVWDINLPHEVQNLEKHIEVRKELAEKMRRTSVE
Outline: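 Kinase selectivity panel: single-point assessment at 3 µM, n=1.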

[3] = target: Mitogen-activated protein kinase 8 (Homo sapiens, UniProt P45983); assay: Inhibition of recombinant human full length His-tagged JNK1 expressed in baculovirus expression system by Z'-LYTE assay
Mitogen-activated protein kinase 8, sequence (P45983 whole entry, the tested form may be a part): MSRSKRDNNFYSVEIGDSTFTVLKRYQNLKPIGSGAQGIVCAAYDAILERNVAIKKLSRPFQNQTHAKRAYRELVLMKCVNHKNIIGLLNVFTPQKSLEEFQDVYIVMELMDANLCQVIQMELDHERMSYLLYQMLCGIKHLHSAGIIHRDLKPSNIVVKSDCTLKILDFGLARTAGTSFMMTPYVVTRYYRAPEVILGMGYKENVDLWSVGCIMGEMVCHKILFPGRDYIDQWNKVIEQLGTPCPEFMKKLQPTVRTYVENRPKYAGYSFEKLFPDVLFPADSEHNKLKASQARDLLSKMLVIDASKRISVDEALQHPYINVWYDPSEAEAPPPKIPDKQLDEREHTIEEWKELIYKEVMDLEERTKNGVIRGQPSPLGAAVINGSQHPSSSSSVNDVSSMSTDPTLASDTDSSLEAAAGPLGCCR

[4] = target: Leucine-rich repeat serine/threonine-protein kinase 2 (Homo sapiens, UniProt Q5S007); assay: Inhibition of recombinant human GST-tagged LRRK2 catalytic domain (970 to 2527 residues) expressed in baculovirus expression system using LRRKtide as substrate measured after 1 hr by Alexa fluor-647 ADP tracer-based ADAPTA assay
Leucine-rich repeat serine/threonine-protein kinase 2, sequence (Q5S007 whole entry, the tested form may be a part): as the sequence (Q5S007 whole entry G2019S, the tested form may be a part) above, with S2019G counted along it

[5] = target: Mitogen-activated protein kinase 10 (Homo sapiens, UniProt P53779); assay: Inhibition of recombinant human full length N-terminal GST-tagged JNK3 expressed in baculovirus expression system by Z'-LYTE assay
Mitogen-activated protein kinase 10, sequence (P53779 whole entry, the tested form may be a part): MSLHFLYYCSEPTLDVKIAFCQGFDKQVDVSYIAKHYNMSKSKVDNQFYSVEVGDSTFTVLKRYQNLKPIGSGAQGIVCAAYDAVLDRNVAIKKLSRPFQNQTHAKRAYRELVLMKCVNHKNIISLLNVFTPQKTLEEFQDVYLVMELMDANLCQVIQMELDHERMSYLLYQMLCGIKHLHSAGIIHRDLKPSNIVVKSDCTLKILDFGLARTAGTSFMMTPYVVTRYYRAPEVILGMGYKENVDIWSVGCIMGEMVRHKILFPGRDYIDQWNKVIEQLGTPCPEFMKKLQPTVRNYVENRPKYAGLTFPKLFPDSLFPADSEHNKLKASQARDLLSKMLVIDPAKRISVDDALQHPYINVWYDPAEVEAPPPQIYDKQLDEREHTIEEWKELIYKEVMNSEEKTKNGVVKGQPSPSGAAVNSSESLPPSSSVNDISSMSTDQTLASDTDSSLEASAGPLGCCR

[6] = target: Leukocyte tyrosine kinase receptor (Homo sapiens, UniProt P29376); assay: Inhibition of recombinant human GST-tagged LTK cytoplasmic domain (450 to 864 residues) expressed in baculovirus expression system by Z'-LYTE assay
Leukocyte tyrosine kinase receptor, sequence (P29376 whole entry, the tested form may be a part): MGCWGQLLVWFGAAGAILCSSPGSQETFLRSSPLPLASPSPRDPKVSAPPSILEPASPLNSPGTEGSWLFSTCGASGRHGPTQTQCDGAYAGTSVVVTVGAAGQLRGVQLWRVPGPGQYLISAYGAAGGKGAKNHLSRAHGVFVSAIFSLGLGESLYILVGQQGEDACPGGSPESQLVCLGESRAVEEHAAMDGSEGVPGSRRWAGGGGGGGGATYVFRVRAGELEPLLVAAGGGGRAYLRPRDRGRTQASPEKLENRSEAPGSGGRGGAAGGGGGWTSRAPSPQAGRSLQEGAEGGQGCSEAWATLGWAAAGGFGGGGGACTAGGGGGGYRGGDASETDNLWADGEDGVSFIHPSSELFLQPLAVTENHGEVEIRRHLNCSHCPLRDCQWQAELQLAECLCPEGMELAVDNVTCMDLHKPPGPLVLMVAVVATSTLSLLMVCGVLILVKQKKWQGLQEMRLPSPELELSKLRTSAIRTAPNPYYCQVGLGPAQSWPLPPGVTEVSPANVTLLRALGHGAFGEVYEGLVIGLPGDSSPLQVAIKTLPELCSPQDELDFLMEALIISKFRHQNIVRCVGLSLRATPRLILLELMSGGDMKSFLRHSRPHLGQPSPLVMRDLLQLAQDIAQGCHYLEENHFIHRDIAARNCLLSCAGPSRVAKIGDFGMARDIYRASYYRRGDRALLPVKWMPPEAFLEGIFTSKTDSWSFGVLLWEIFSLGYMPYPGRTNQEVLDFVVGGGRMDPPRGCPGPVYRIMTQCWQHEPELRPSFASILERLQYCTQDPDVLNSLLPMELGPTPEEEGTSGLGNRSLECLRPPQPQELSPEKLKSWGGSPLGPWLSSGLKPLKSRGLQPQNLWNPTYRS

Homo sapiens = species: Homo sapiens; assay: Selectivity ratio of IC50 for recombinant human full length His-tagged JNK1 expressed in baculovirus expression system to IC50 for inhibition of Kinase Tracer 236 binding to recombinant human full-length GST-tagged TTk expressed in baculovirus expression system
[7] = Cmax in CB17 SCID mouse at 30 mg/kg, po; type: ADME, organism-based; design: dose 30 mg/kg, route oral; conditions: in vivo
Outline: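 Oral PK in SCID mice at 30 mg/kg. Compound is formulated either in CMCT (0.5% CMC/0.25% tween-80) or in 5% TPGS, 10% captisol, 50 mM citrate buffer, depending on compound. Cmax and AUC are measured.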

CAL-51 [8] = assay: Antitumor activity against human CAL51 cells xenografted in CB17 SCID mouse assessed as tumor growth inhibition at 60 mg/kg, po administered every seven days for 16 days and measured twice per week up to 31 days by caliper method relative to control; type: functional; conditions: CAL-51, po, read-out: TGI
Outline: (§1)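 Female CB17 SCID mice, 6-8 weeks old, inoculated subcutaneously with 2×10^6 CAL-51 cells. Oral dosing once weekly (QW) at 30-120 mg/kg, or 30 mg/kg BID QW, for 16 days, against vehicle control. Tumour long and short axes measured twice weekly by digital caliper; volume = width² × length/2. Values are TGI; data are mean ± SEM.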

CAL-51 [9] = assay: Antitumor activity against human CAL51 cells xenografted in CB17 SCID mouse assessed as tumor growth inhibition at 30 mg/kg, po […] for 16 days and measured twice per week up to 31 days by caliper method relative to control; type: functional; conditions: CAL-51, po, read-out: TGI; outline: as §1
CAL-51 [10] = assay: Induction of apoptosis in human CAL51 cells xenografted in CB17 SCID mouse assessed as activation of cleaved caspase-3 at 30 mg/kg, po measured after 1 to 48 hrs by MSD electrochemiluminescent immunoassay relative to control; type: functional
Outline: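 CB17 SCID mice bearing CAL-51 tumours of 300-500 mm3 given compound orally. At preset time points the mice were euthanised and the tumours dissected and snap-frozen in liquid nitrogen. pHH3 Ser10 or cleaved caspase measured by MSD electrochemiluminescent immunoassay kit. Data are mean ± SEM.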

For `C[C@@H](Oc1cc(C(=O)N(C)C)ccc1Nc1nc(O[C@H]2CC[C@@](C)(O)CC2)c2c(Cl)c[nH]c2n1)C(F)(F)F`, the AUC [1] was 26 to 26.3 µM·h, the IC50 [2] was 9 nM and the inhibition at 1 h, 3 µM (LRRK2 G2019S mutant) was over 80%. The IC50 [3] was 0.032 nM, the IC50 [4] was 0.001 nM and the IC50 [5] was 0.107 nM. The IC50 [6] was 0.567 nM, the Ratio IC50 (Homo sapiens) was under 100 and the Cmax [7] was 5.2 µM. It also gave an inhibition in vivo at 60 mg/kg (CAL-51 [8]) of 65%, an inhibition in vivo at 30 mg/kg (CAL-51 [9]) of 84% and an Activity (CAL-51 [10]) of 250%.
